What was measured:
[1] = molecular target: RIPK3-RIPK1 interaction (Mus musculus, UniProt Q9QZL0); experiment: RIPK1 immunoprecipitation; format: cell-based; conditions: L929, 10 µM, 5 hours
Outline: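 Lysates were cleared at 17,000 g for 15 min at 4 °C, and an input sample was kept. Lysate was incubated with anti-RIPK1 antibody on protein A/G magnetic beads for 2 h at 4 °C. Co-precipitated RIPK3 was detected by Western blot. Normalized quantification came from three independent experiments.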

[2] = molecular target: mRIPK3^KD R69H (Mus musculus, UniProt Q9QZL0, C111A/R69H); experiment: Size-exclusion chromatography; conditions: protein 10 mg/mL, compound 1 mM
Outline: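 Mouse RIPK3 kinase domain 1-313 (C111A/R69H, C-terminal 10×His) was expressed in Sf-9 cells by baculovirus, with 10 µM test compound or DMSO added to the lysate. Ni-NTA eluate was concentrated to 10 mg/mL, incubated with 1 mM compound and centrifuged at 17,000 g for 15 min. It was then run on Superdex 200 Increase 10/300 in 25 mM Tris pH 8.0, 150 mM NaCl, 5 mM DTT plus 10 µM compound. Three independent runs.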

[3] = system: HT29 cells (TNF-α-induced necroptosis); experiment: Necroptosis induction and inhibition assay in HT29; format: cell-based, human; conditions: Homo sapiens, HT-29, read-out: EC50^HT29 against TNF-α-induced necroptosis, zVAD (20 μM), human TNF-α (40 ng/mL), Smac mimetic SM-164 (100 nM), CCK-8
[4] = system: caspase 3 activity in L929 cell lysates; experiment: Caspase 3 activity in L929 cell lysates; format: cell-based, mouse
Outline: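 L929 cells were cultured 12 h in 12-well plates, then exposed to test compound or DMSO for 0, 1, 2, 3 or 4 h. Protein was measured by BCA. Lysate was incubated with Ac-DEVD-pNA overnight at 37 °C and read at A405 minus blank. Three experiments, each in triplicate.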

[5] = system: panel of 291 kinases; conditions: 1 µM, overlapping panel of 272 kinases; ref 30 (Mandal et al., 2014); cited from earlier work
[6] = system: L929 RIPK3-/- + RIPK3 K51A cells; experiment: Cell viability assay with or without zVAD, L929 RIPK3-/- + RIPK3 K51A; format: cell-based, mouse; conditions: 1.6 μM, without zVAD
Outline: (§1)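 L929 cells were grown in MEM with 10% FBS. RIPK3 was knocked out by CRISPR/Cas9 (sgRNA against mouse RIPK3), and knockout was confirmed by sequencing and immunoblot. Knockout lines with or without re-expressed RIPK3 K51A or K51A/R69H were seeded at 10,000–20,000 cells/well and left to attach for 24 h. Cells were exposed to test compound alone or with zVAD for 18–20 h. Viability was read by CCK-8 (1–2 h, 37 °C, A450). Three experiments in triplicate; CC50 by nonlinear regression.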

[7] = system: caspase 3 and caspase 8 cleavage in L929 cells; experiment: Western blot of caspase 3 and caspase 8 cleavage in L929 cells; format: cell-based, mouse; conditions: L929, 3 hours
Outline: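 L929 cells in 12-well plates at about 80% confluency were exposed for 3 h to test compound, DMSO or medium, each with 10 µM zVAD. Cells were lysed at room temperature in a Triton X-100/Tris-based 1× SDS sample buffer and boiled 10 min. Proteins were run on 15% SDS-PAGE and blotted to PVDF. Membranes were blocked in 5% milk and probed for caspase 3 and caspase 8 cleavage overnight at 4 °C. Three independent experiments.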

[8] = system: L929 cells (TNF-α-induced necroptosis); experiment: Necroptosis induction and inhibition assay in L929; format: cell-based, mouse; conditions: Mus musculus, L929, read-out: EC50^L929 against TNF-α-induced necroptosis, mouse TNF-α (20 ng/mL) and zVAD (10 μM), CCK-8
[9] = system: L929 RIPK3-/- + RIPK3 K51A/R69H cells; experiment: Cell viability assay with or without zVAD, L929 RIPK3-/- + RIPK3 K51A/R69H; format: cell-based, mouse
Outline: as §1

[10] = system: RIPK3-mediated apoptosis; conditions: cited from earlier work

mRIPK3^KD R69H, sequence (Q9QZL0 1-313 R69H/C111A): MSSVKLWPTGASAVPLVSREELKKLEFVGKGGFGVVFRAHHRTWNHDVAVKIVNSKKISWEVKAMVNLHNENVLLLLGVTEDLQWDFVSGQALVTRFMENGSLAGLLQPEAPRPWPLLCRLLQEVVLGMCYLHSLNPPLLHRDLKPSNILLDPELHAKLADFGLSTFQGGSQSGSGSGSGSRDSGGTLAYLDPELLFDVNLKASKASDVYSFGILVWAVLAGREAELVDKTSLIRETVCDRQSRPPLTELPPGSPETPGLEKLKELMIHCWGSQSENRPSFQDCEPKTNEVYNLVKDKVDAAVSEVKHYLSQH
RIPK3-RIPK1 interaction, sequence (Q9QZL0 whole entry): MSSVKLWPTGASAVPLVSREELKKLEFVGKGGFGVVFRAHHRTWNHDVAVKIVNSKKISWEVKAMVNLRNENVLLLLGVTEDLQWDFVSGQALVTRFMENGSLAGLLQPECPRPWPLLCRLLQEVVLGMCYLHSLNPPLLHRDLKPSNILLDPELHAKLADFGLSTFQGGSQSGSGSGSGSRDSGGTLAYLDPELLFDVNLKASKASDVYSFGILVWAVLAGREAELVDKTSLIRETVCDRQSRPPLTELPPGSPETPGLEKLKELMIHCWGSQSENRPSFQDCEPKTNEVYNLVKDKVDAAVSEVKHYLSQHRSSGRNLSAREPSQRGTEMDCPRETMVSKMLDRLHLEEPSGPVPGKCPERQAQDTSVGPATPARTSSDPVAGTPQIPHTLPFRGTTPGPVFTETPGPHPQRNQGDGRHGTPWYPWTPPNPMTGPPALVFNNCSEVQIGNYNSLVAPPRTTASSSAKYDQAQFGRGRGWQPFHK

Row | elution position of mRIPK3^KD R69H in complex with inhibitor [2] | concentration at which caspase 3 is activated [4] | Compound | interaction between RIPK3 and RIPK1 (co-immunoprecipitation) [1] | EC50 [3] | number of kinases inhibited by >65% [5] | viability of cells expressing the ATPase-inactive RIPK3 K51A mutant [6] | activation of the apoptotic pathway: cleavage of caspase 8 and caspase 3 (Western blot) [7] | EC50 [8] | apoptosis in cells expressing RIPK3 K51A and R69H double mutation [9] | concentration triggering RIPK3-mediated apoptosis relative to EC50 [10]
1 | aligns with a monomer | 5 µM | CC(C)S(=O)(=O)c1ccc2nccc(Nc3ccc4scnc4c3)c2c1 [GSK'872, reference compound] | enhances the interaction between RIPK3 and RIPK1 | 7.9 µM | 13 kinases | significantly reduces the viability | cleavage of caspase 8 and caspase 3 | 3.6 µM | does not cause such apoptosis | –
2 | – | – | GSK'840 | – | – | – | – | – | – | – | approximately twice their EC50 values

— PMC12062462 (Nature Communications, 2025)
